In PubChem BioAssay AID1216 (Sanford-Burnham Center for Chemical Genomics, 2008):
Among all 190,000 compounds or so, about 660 (0.35%) were called active. The sample holds actives, similar compounds and a random draw of the others, so the mix is not that of the screen.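 How the source made its calls: active means activation factor of 2 or more at 20 µM; inactive means the rest.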

What follows are compounds tested against Mannose-6-phosphate isomerase (Homo sapiens) (UniProt P34949) (assay: MPI activation at elevated mannose 6-phosphate – biochemical, fluorescence intensity, near-saturating mannose 6-phosphate, primary screen (AID 1216)). Details: coupled PMI enzyme assay, resazurin fluorescence, 20 min; at 20 µM; stronger effect = higher value; 1 = untreated enzyme, 0 = substrate-free blank.
Sequence of Mannose-6-phosphate isomerase (Homo sapiens) (P34949 whole entry, looked up): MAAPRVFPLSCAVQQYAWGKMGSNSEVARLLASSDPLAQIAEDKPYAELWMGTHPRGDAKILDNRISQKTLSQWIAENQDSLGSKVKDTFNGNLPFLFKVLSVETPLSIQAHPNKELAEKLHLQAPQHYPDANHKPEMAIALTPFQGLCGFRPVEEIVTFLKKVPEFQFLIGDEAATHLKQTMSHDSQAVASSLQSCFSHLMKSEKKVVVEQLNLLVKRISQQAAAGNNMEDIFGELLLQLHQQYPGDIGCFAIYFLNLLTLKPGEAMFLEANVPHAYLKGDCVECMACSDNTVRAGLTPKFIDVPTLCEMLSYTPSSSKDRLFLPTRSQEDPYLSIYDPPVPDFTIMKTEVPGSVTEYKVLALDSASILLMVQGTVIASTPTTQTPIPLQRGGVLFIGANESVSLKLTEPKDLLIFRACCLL
Summary of the method: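 Test system – human PMI in coupled enzyme assay · Timing – 20 min incubation at room temperature · Detection – Diaphorase-driven resazurin-to-resorufin fluorescence, excitation 544, emission 590 nm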

Activation factor, inactive:
Cc1ccc(-c2nn(-c3cccc(F)c3)cc2CNCCc2ccncc2)o1 1, COc1ccc(C2CC(c3cccs3)=NN2C(=O)CSc2nnc(N)s2)cc1OC (configuration not stated) 1, CN(C)CCCSc1ccccc1NC(=O)/C=C/c1ccccc1 1, OCCC#Cc1ccc(CN2CCN(Cc3ccsc3)C(CCO)C2)cc1 (configuration not stated) 1, COC(=O)c1sc(=S)n(-c2ccccc2)c1N 0.9, CC(C)N(C(=O)Cn1cc(SCC(=O)N2CCCC2)c2ccccc21)C(C)C 1, CCCSc1nc2c(c(=O)n(C)c(=O)n2C)n1Cc1ccc(C)cc1 1, O=C(Nc1ccccc1)c1cc2ccccc2[nH]1 0.9, CCn1c(N)c(Br)c(=O)[nH]c1=O 1.1, C=CCn1c(C)cc(C2=NNC(=NCC)SC2)c1C 1.1, COC(=O)C(=Nc1ccccc1)/C(C(=O)C(=O)N(C)c1ccccc1)=C(\O)c1ccc(Cl)cc1 0.8, CCc1cc2cc(OC)ccc2nc1SCC(=O)Nc1cc(OC)c(OC)cc1C(=O)O 0.8, CC(NC(=O)C(=O)N/N=C/c1ccc(Cl)cc1)c1ccccc1 (configuration not stated) 1.1, CCCCC(NS(=O)(=O)c1ccc(C)cc1)C(=O)Oc1ccc2c3c(c(=O)oc2c1)CCC3 (configuration not stated) 0.9, CS(=O)(=O)N(CC(=O)NC1CCCC1)Cc1ccc(F)cc1 1, COc1ccc(CNc2c(CO)cnc3c2cnn3C)cc1 1, O=C(O)c1ccc(N/N=C/c2cn(-c3ccccc3)nc2-c2cccs2)cc1 1.7, COc1ccc(C2CC(c3cccs3)=NN2C(=O)CSc2nncs2)cc1OC (configuration not stated) 1, CCOc1ccc(C2c3[nH]c4ccccc4c3CCN2Cc2cn(CC)nc2C)cc1 (configuration not stated) 0.8, CCOC(=O)C1=C(C)NC(C)=C(C(=O)OCC)C1c1ccccn1 1, OCC(O)CN(c1ccccc1)c1ccccc1 (configuration not stated) 1, Cc1cc(OCCCN2CCN(Cc3ccccc3)CC2)ccc1[N+](=O)[O-] 1, Cn1cccc1/C=N/NC(=O)c1ccc(OC(F)(F)C(F)F)cc1 0.9, Cn1c(CO)cnc1SCc1ccccc1 1.1, COc1ccc(Br)cc1/C=N/NC(=O)c1cccc(S(=O)(=O)N2CCOCC2)c1 1, CCOC(=O)Cn1c(N)c(C(=O)OC)sc1=S 1.1, CSc1cccc(NC(=S)N(Cc2ccccc2)Cc2ccccn2)c1 0.9, COc1ccc(C(=O)CSc2nc(C)cc(C)n2)cc1[N+](=O)[O-] 0.9, O=C(CNCc1ccc(Cl)cc1)Nc1cccc(C(=O)O)c1 1.1, COC(=O)c1[nH]c2ccccc2c1NC(=O)CN1CCCc2ccccc21 0.9, COC(=O)c1nc(NC(=O)c2ccc(F)cc2)n[nH]1 1, O=C1C2C3C=CC(C4CC34)C2C(=O)N1c1nccs1 (configuration not stated) 1, O=C(N/C(=C\c1ccc(F)cc1)C(=O)N1CCCCCC1)c1ccccc1 0.9, COc1cc(/C=N/O)ccc1OCc1ccc([N+](=O)[O-])cc1 1, CCC1=NN(C(=O)Cc2ccc([N+](=O)[O-])cc2)C(O)(c2ccc(Br)cc2)C1 (configuration not stated) 0.9, Cc1ccc(CNC(=O)c2cccnc2Cl)cc1 1, CCc1cccc(C)c1NC(=S)N(CCCN1CCN(C)CC1)Cc1cccs1 1, Cc1ccc(NC(=O)N2CCSc3ccccc32)cc1 0.9, Cc1ccc(S(=O)(=O)CCC(=O)OCc2ccccc2)cc1 1, O=C(Nc1ccc(NC(=O)c2ccco2)c(Cl)c1)c1cccc([N+](=O)[O-])c1 1, COc1ccc(-n2nc(C(=O)Nc3cc(OC)c(OC)c(OC)c3)c3ccccc3c2=O)c(OC)c1 0.9, COc1ccc(-c2nn(-c3ccccc3)cc2CN2CCCO2)c(F)c1 1, COc1ccc(CNC2CCCCC2)cc1 1, CCCCn1c(O)c(N=NC(=O)Cn2c(C(F)(F)F)nc3ccccc32)c2ccccc21 1, COC(=O)C(NS(=O)(=O)c1ccc(F)cc1)c1ccccc1 (configuration not stated) 0.9, COCCn1c(C)cc(C(=O)COC(=O)/C=C/c2cccc(OC)c2)c1C 1, COc1ccc(NC(=S)SC)cc1OC 0.7, Cc1ccnc(NC(=O)CCC(=O)N(CC(=O)NCCc2ccccc2)Cc2cccs2)c1 1, COc1cccc(CN2CCNC(=O)C2CC(=O)N(C)CCc2ccccn2)c1 (configuration not stated) 0.7, Cc1ccc(-c2nc(C)sc2CC(=O)OCC(=O)Nc2c(F)cccc2F)cc1 0.9, Cc1ccc(N2C(=O)C(Cc3ccccc3)NC2=S)cc1 (configuration not stated) 0.8, Nc1ncc(-c2cc3ccccc3oc2=O)s1 0.8, CCOC(=O)N1CCN(C(=O)Cn2cnc3ccccc3c2=O)CC1 1, Cc1ccc(N2NC(=O)/C(=C/C=C/c3ccco3)C2=O)cc1C 1.2, Cc1ccc(N/C(N)=N/c2nc(C(F)(F)F)cc(C(F)(F)F)n2)cc1 1.1, S=C(Nc1ccc(Br)cc1Cl)N1CCC2(CC1)OCCO2 0.9, O=C(CCNC(=O)Cn1ccc2ccccc2c1=O)NCCC1=CCCCC1 1.1, Cc1cc(SCC(=O)NCCN2C(=O)CSC2=O)nc2ccccc12 1.2, N=c1c2c3c(sc2ncn1N)CCCC3 0.9, O=C(/C=C/NCc1ccc(F)cc1)c1ccccc1 1, O=C(Nc1cnccn1)c1cccnc1 1, CC1(C)OC(=O)C(=CSc2ccc(C(C)(C)C)cc2)C(=O)O1 1.1, Cc1cc(C(=O)N/N=C/c2ccc(N3CCOCC3)cc2)c(C)o1 1.1, COCCCNC(=S)NC(=O)c1ccc([N+](=O)[O-])cc1 0.9, Cc1cc(C(=O)COC(=O)C2CC2)c(C)n1-c1ccc(F)cc1 0.9, C=CCN(C(=O)c1cc(C)cc(C)c1)C1(C(=O)Nc2ccccc2)CCN(C(C)C)CC1 1, COc1ccccc1CC(=O)Nc1ccc(F)cc1F 1, O=S(=O)(Nc1cc(S(=O)(=O)N2CCOCC2)ccc1N1CCCC1)c1cccs1 1.1, CCCC(=O)Nc1cccc(NC(=S)NC(=O)C(C)Oc2ccc(Cl)cc2Cl)c1 (configuration not stated) 1, COc1ccc(OC)c(NC(=O)CN(Cc2ccc(Cl)cc2)S(C)(=O)=O)c1 0.8, CCN(CC)S(=O)(=O)c1cc([N+](=O)[O-])ccc1N=Nc1c(O)n(C)c2ccccc12 1.1, CCOc1cc(N2CCOCC2)c(OCC)cc1NC(=O)c1ccc(C)s1 0.7, CC(CC(=O)Nc1ccccc1)n1ccnc1 (configuration not stated) 1, Cc1cccc(C)c1NC(=O)c1ccc(CN2CCc3ccccc3C2)cc1 1, C=CCc1ccccc1OCC(=O)N/N=C/c1ccccc1OCC 0.9, COC(=O)Cc1nc2ccccc2[nH]1 1, C=CCNC(=O)c1ccccc1NC(=O)c1ccc(Cl)c(S(=O)(=O)Nc2cccc(C)c2C)c1 1, Cc1cc(Cl)ccc1C(=O)C1CCCN(C(=O)CCN2CCCO2)C1 (configuration not stated) 1.1, O=C(COC(=O)c1ccc(F)cc1)Nc1nc2ccc([N+](=O)[O-])cc2s1 1, CC1=C(C)CC(C(=O)NNC(=O)c2csc3c2CCC(C(C)(C)C)C3)C(C(=O)O)C1 (configuration not stated) 1, CCOC(=O)c1[nH]ncc1CN1CCCC(C(=O)c2ccc(OC)cc2C)C1 (configuration not stated) 1.1, C(=N/Nc1cc(N2CCOCC2)nc(N2CCOCC2)n1)/c1ccccc1 0.4, Cc1cc(/C=C2/NC(=O)NC2=O)c(C)n1-c1cccnc1 0.9, CSc1nc(O)c(Cc2ccccc2)c(=O)[nH]1 1, COc1ccccc1N1N=C(c2cccs2)CC1c1ccccc1 (configuration not stated) 1.2, CCn1cc(-c2cc(C(=O)O)on2)c(C)n1 1.2, Cc1cccc(C)c1NC(=O)CNC(=O)Cc1ccc(Br)cc1 1

Activation factor, active:
COCCCNC(=S)NCCNc1nc2cc(C)c(C)cc2cc1C#N 2.1, COc1ccc(C(=O)Nc2ccc(F)cc2F)cc1 2, Cc1ccc(NN=Nc2nc3c([nH]2)c(=O)n(C)c(=O)n3C)cc1 2, COc1ccc(Br)cc1/C=N/Nc1ccc(Cl)c(C(=O)O)c1 2.6, COc1cc(C(=O)OCc2ccc([N+](=O)[O-])cc2)cc(OC)c1OC 2, Cc1ccc(N=C2NC(=O)/C(=C/C=C/c3ccco3)S2)cc1C 2, COC(=O)c1sc2[nH]c(=S)n(N)c(=O)c2c1C 2, O=c1oc2ccccc2cc1-c1cn(-c2ccccc2)c(=S)[nH]1 2.3, COC(=O)c1[nH]c2cccc(C)c2c1NC(=O)CN1CCCc2ccccc21 2.1, O=C(/C=C\NCC(=O)c1ccccc1)c1ccccc1 2.5, Cc1cc(C)c2nc(SCC(=O)N(C)C3CCS(=O)(=O)C3)cc(C)c2c1 (configuration not stated) 2, CCOC(=O)C1=C(C)NC(SC)=NC1c1ccccc1 (configuration not stated) 2.7, CSc1c(SCc2ccccc2)cnn(Cc2ccccc2)c1=O 2.4, Cc1ccccc1N/N=C/c1ccc(N2CCOCC2)cc1 2.4, COc1ccc(/C=C/C(=O)c2cc(Br)ccc(=O)c2O)cc1 2.1
